Assay outcomes from PubChem.
In the library only some 3.7% were active in any assay of this set; here they are far more common.
WT yeast gro inh – growth inhibition of WT yeast, mitochondrial fusion screen. inhibition, % at 10 µM. 190,000 tested, 2.1% active. mitochondrial fusion phenotypic screen, WT strain; in the data active = inhibition above about 58%; tested in S. cerevisiae
14-3-3 Bad inh – disrupts binding of bovine 14-3-3 zeta to phospho-Bad peptide | inhibition, % at 21.7 µM | AID 781 | 220,000 tested, 0.71% active | TR-FRET 14-3-3zeta/Dy647-pBad peptide displacement, 1 h;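 active = inhibition above about 70%, limit read from the data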;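 also: 0% = full 14-3-3 plus peptide FRET controls and 100% = background without 14-3-3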
eIF4E-4G inh – inhibitors of eIF4E and eIF4G interaction in translation initiation; P63073+Q04637; TR-FRET eIF4E-eIF4GI(517-606) binding, 2 h; inhibition, % at 21.7 µM; 220,000 tested, 0.37% active; AID 782;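 also: 0% = full FRET control wells and 100% = background wells lacking eIF4GI fragment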
EBV gp42 inh – blocks Epstein-Barr virus glycoprotein 42 binding | Q1HVG2 | Fluorescence polarization binding assay, mP read-out | inhibition, % (tested at 21.74 µM) | 220,000 tested, 0.42% active | AID 1085; in the data active = inhibition above about 50%
p47phox inh – blocks human p47phox regulatory protein of NADPH oxidases. P14598. p47phox/p22phox peptide binding, fluorescence polarization, 2 h. inhibition, % at 24.7 µM. 220,000 tested, 0.53% active;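 also: 0% = p47phox with labelled peptide and 100% = labelled peptide alone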
RBBP9 inh – inhibitors of human serine hydrolase RBBP9 | recombinant RBBP9, FP-Rh probe fluorescence polarization | 220,000 tested, 0.2% active | O75884 | inhibition, % at 7.94 µM;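 active = inhibition above the campaign mean of all tested compounds plus 3 SD, cut at about 14% in these data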;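 also: plate controls were DMSO wells with RBBP9 for no effect and wells lacking RBBP9 protein for full effect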
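System: RBBP9 protein / Quantity: 2.5 µM RBBP9 dispensing solution, before mixing / Also added: Serine-hydrolase probe FP-Rh, 375 nM pre-mixing / Dosing: 7.94 µM single dose, 0.794% DMSO / Timing: enzyme-compound preincubation 30 min, then probe labeling 45 min, 25 °C / Signal: FP readout at 525/598 nm / Controls: DMSO-treated enzyme wells and wells lacking RBBP9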
Numbers without * were called inactive; / = no result shown; ! = not confirmed by another sample; [ ] = another dose, or the depositor's remark.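 The calls were made as follows, unless noted: active = inhibition above about 30% (limit read from the data); inactive = the rest.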

SMILES	WT yeast gro inh	14-3-3 Bad inh	eIF4E-4G inh	EBV gp42 inh	p47phox inh	RBBP9 inh
O=C(Nc1ccc(F)cc1)c1ccc(-n2ccnc2)nc1	1.5	86.4*	7.7	-29.4	-3.1	-3.7
COc1ccc(-c2csc(NC(=O)CSc3nnc(Nc4ccccc4C)s3)n2)cc1	3.2	-18.6	4.1	-9.1	-11.5	1.8
CCCn1c(SCCc2ccccc2)nc2c1c(=O)[nH]c(=O)n2C	2.2	-11.6	-3.7	115.0*	-8.3	-5.2
CCOC(=O)N1CCN(C(=O)CN(C)S(=O)(=O)c2ccc3c(c2)c(=O)n(C)c(=O)n3C)CC1	-0.9	2.6	3.1	-14.0	-2.2	0.5
COc1ccc(Br)cc1CNc1ccc(O)cc1	10.8	7.5	-7.0	-12.2	-8.9	-1.8
CCN(CC)c1ccc(C=C2C(=O)OC(c3ccccc3)OC2=O)cc1 (stereo not drawn)	-2.5	-13.5	-3.6	90.8*	-240.7	-6.8
Cc1ccc(NS(=O)(=O)c2ccc(C3CCCCC3)cc2)cc1	80.2*	6.4	-2.8	5.3	-17.4	-10.8
COc1ccccc1-n1c(-c2ccccc2)c[n+]2c1CCc1ccccc1-2	63.4*!	0.9	1.1	2.5	-2.3	-15.8
Cc1cc(CN2CCN(CCC#N)CC2)c(O)c(C2(C)CCCCC2)c1	83.6*	0.3	5.7	-4.0	-16.1	-12.5
O=C(CC1C(=O)NCCN1Cc1ccccc1C(F)(F)F)NCCn1cccn1 (stereo not drawn)	17.7	-3.0	-0.4	3.3	-1.1	-13.1
CC1=NN(c2nc(-c3ccc(C)cc3)cs2)C(=O)C1N=Nc1ccc(C(N)=O)cc1 (stereo not drawn)	50.5	24.6	1.9	-3.1	-9.9	-5.0
COc1ccc(NC2c3ncccc3C(=O)N2Cc2ccccc2)c(OC)c1 (stereo not drawn)	-7.1	24.8	-1.2	-8.3	1.8	-6.6
O=C(Nc1nnc(SCc2ccccc2Cl)s1)C1COc2ccccc2O1 (stereo not drawn)	59.7*	2.2	-2.7	-5.0	-7.0	-10.0
CC(=O)NC(=O)COC(=O)c1ccc2ncsc2c1	2.0	-1.7	0.8	8.7	1.8	-0.9
CC(=O)N1CC(=O)N(Cc2ccccc2)/C(=C/c2ccccc2)C1=O	-25.6	1.3	1.6	-5.6	134.1*	-4.0
O=C(O)CC1(CC(=O)Nc2ccc3sccc3c2)CCCCC1	/	-10.1	-0.9	-8.2	-4.8	2.1
Cc1ccc(-c2nnc(Cc3ccc([N+](=O)[O-])cc3)o2)cc1	21.8	0.9	-0.6	-10.3	-5.3	-1.1
COc1cc([N+](=O)[O-])cc(/C=N/N(CCC#N)C(C)=O)c1O	-24.1	45.4	0.3	-10.4	-17.5	-10.6
CCOc1ccc(NC(=S)N(CCCN2CCCC2)Cc2cccn2Cc2ccc(Cl)cc2)cc1	70.7*	-12.0	-1.9	8.7	0.6	-3.9
O=C(c1cc2ccccc2o1)N(C1CC1)C1(C(=O)Nc2ccccc2)CCCC1	72.1*	-1.5	2.7	0.0	-20.1	1.3
OCCCCNc1cccc2ccccc12	16.0	-13.6	7.7	3.2	42.2*	2.3
COc1ccc(/C=C(\C#N)C(=O)Nc2cc(C)c(Cl)cc2OC)cc1O	/	63.8	16.2	-19.8	-26.6	-2.3
CCCCOc1ccc(-c2cc(C(F)(F)F)c(C#N)c(SCC(=O)O)n2)cc1	-17.3	-11.5	0.7	60.0*	-19.6	-0.7
Cc1ccn(C)c(=N)c1	/	5.5	-0.9	-6.5	-6.3	-7.8
CC(Sc1ccc(Cl)cc1)C(=O)Nc1ccccc1-c1ccccc1 (stereo not drawn)	74.5*	-19.3	8.2	7.3	-7.9	-3.5
Nc1nn(-c2ccccc2)nc1C(=O)OCc1ccccc1F	16.4	-0.3	4.9	-18.8	-13.5	1.9
Cc1ccc2cc(C(=O)O)c(C)nc2c1	14.5	79.2*	-11.0	-13.4	8.0	-12.0
COc1cc(/C=N/N(C)c2ccccc2)cc(Cl)c1O	59.4*	15.0	4.5	-3.1	-2.8	1.6
CC(C)Oc1cccc(C(=O)Nc2ccccc2N2CCOCC2)c1	13.0	-12.4	-1.3	-9.9	-10.4	-6.5
CCOc1cccc(/C=C/c2cc(C(=O)O)c3ccccc3n2)c1OC	/	1.9	-4.6	-5.2	-10.4	-3.3
